By inhibition is commonly meant the share of the control response that was lost under treatment. The term MFC denotes the smallest concentration meeting the test's criterion for killing the fungus. A high value points to less potent killing. As a reminder, the MIC is the smallest concentration in the dilution series that meets the test's criterion for growth inhibition. Higher therefore signals weaker potency. One may read the MBC as the smallest concentration meeting the test's criterion for killing. High values mean less potent killing, low ones more potent killing.

Common to all, as to format: functional
Assay [1] can be described thus: Antitumor activity against mouse EAC cells assessed as inhibition of cell viability at 100 ug/ml by Trypan blue assay. As to conditions: Ehrlich. In a few lines:
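EAC cells were taken by needle aspiration of ascitic fluid from preinoculated mice and diluted 1:10 in saline. Then 0.1 mL of cell suspension, 0.8 mL RPMI 1640 and 0.1 mL compound were incubated 2 h at 37 °C. Dead cells were counted by trypan blue exclusion, and % non-viable = non-viable/total cells × 100.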

Assay [2] deals with Aspergillus flavus. Nature of the assay: Antifungal activity against Aspergillus flavus at 5 mg/ml by agar disc diffusion method. The following applies: read-out: DIZ.
Assay [3] concerns Bacillus subtilis. Briefly: Antibacterial activity against Bacillus subtilis NCTC 1040 at 5 mg/ml after 24 hrs by agar disc diffusion method. As to conditions: NCTC 1040, 24 h, read-out: DIZ. In a few lines: (§1)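 Agar well-diffusion using 1 cm wells, each loaded with 100 of compound solution (5 mg/mL in DMF). Bacteria were maintained on nutrient agar and plated as a standard suspension. Plates were incubated 24 h at 35 °C, and inhibition zone diameters were measured.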
(In general: Agar diffusion results depend on both activity and mobility in agar.)

Assay [4] relates to Candida albicans. Briefly: Fungicidal activity against Candida albicans IMRU 3669 by broth microtiter MIC test.
In assay [5] the test system is Staphylococcus aureus. Briefly: Antibacterial activity against Staphylococcus aureus NCTC 7447 by macrotube dilution method. The essentials: (§2)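 Macrotube twofold dilution following CLSI guidelines, with 15 tubes per organism. Tube 1 held 2 mg compound in 2.0 mL DMF and tubes 2–14 held 1.0 mL broth; 1.0 mL was carried serially, and tube 15 was the control. Colonies were suspended in 5.0 mL broth, then 0.2 mL was diluted into 40 mL, and 1.0 mL was added per tube. Bacteria were grown in nutrient broth at 37 °C overnight; fungi in Czapek's Dox at 30 °C for 72 h.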

The subject of assay [6] is Micrococcus luteus. Nature of the assay: Antibacterial activity against Sarcina lutea ATCC 934 by macrotube dilution method. The essentials: as §2
In assay [7] the test system is Escherichia coli. Briefly: Bactericidal activity against Escherichia coli NCTC 10416 by broth microtiter MIC test.
Assay [8] has as its system Escherichia coli. Nature of the assay: Antibacterial activity against Escherichia coli NCTC 10416 at 5 mg/ml after 24 hrs by agar disc diffusion method. As to conditions: NCTC 10416, 24 h, read-out: DIZ. The essentials:
as §1

For assay [9], the system named is Aspergillus flavus. Nature of the assay: Fungicidal activity against Aspergillus flavus by broth microtiter MIC test.
The test system of assay [10] is Micrococcus luteus. Briefly: Antibacterial activity against Sarcina lutea ATCC 934 at 5 mg/ml after 24 hrs by agar disc diffusion method. As to conditions: ATCC 934, 24 h, read-out: DIZ. In a few lines: as §1
Assay [11] deals with Escherichia coli. Nature of the assay: Antibacterial activity against Escherichia coli NCTC 10416 by macrotube dilution method. In a few lines: as §2
Assay [12] concerns Bacillus subtilis. Nature of the assay: Antibacterial activity against Bacillus subtilis NCTC 1040 by macrotube dilution method. The essentials: as §2
Assay [13] relates to Candida albicans. Briefly: Antifungal activity against Candida albicans IMRU 3669 after 72 hrs by macrotube dilution method. The following applies: IMRU 3669, 72 h. In a few lines:
as §2

Assay [14] has as its system Candida albicans. Nature of the assay: Antifungal activity against Candida albicans IMRU 3669 at 5 mg/ml by agar disc diffusion method. As to conditions: read-out: DIZ.
Assay [15] relates to Bacillus subtilis. Briefly: Bactericidal activity against Bacillus subtilis NCTC 1040 by broth microtiter MIC test.
Assay [16] has as its system Aspergillus flavus. Nature of the assay: Antifungal activity against Aspergillus flavus after 72 hrs by macrotube dilution method. In a few lines:
as §2

Assay [17] has as its system Staphylococcus aureus. Nature of the assay: Bactericidal activity against Staphylococcus aureus NCTC 7447 by broth microtiter MIC test.
Assay [18] has as its system Staphylococcus aureus. Briefly: Antibacterial activity against Staphylococcus aureus NCTC 7447 at 5 mg/ml after 24 hrs by agar disc diffusion method. As to conditions: NCTC 7447, 24 h, read-out: DIZ. The essentials:
as §1

In assay [19] the test system is Micrococcus luteus. Briefly: Bactericidal activity against Sarcina lutea ATCC 934 by broth microtiter MIC test.

Each structure is given as a SMILES string. Converted amounts (≈) assume the structure as drawn.

With `N=C1C(=S)N(c2ccccc2)C(=O)N1Cc1ccccc1`, the inhibition at 100 µg/mL in assay [1] turned out to be 60%. Also, the zone of inhibition at 5000 µg/mL in the assay with Aspergillus flavus [2] was 17 mm; with Bacillus subtilis [3], 21.5 mm; in the assay on Escherichia coli [8], 23.5 mm; with Micrococcus luteus [10] it was 20 mm; in the assay with Candida albicans [14] it was 24 mm; with Staphylococcus aureus [18], 22 mm. Moreover, the figures for the MFC in the assay on Candida albicans [4] and against Aspergillus flavus [9] were 64.5 µg/mL (≈ 218 µM) and 250 µg/mL (≈ 846 µM), respectively. The MIC was 64.5 µg/mL (≈ 218 µM) against Staphylococcus aureus [5]; 32.3 µg/mL (≈ 109 µM) in the assay with Micrococcus luteus [6]; 16.1 µg/mL (≈ 54.5 µM) in the assay on Escherichia coli [11]; 64.5 µg/mL (≈ 218 µM) against Bacillus subtilis [12]; 64.5 µg/mL (≈ 218 µM) against Candida albicans [13]; 250 µg/mL (≈ 846 µM) in the assay with Aspergillus flavus [16]. Besides, the MBC against Escherichia coli [7] is 16.1 µg/mL (≈ 54.5 µM); with Bacillus subtilis [15], 64.5 µg/mL (≈ 218 µM); with Staphylococcus aureus [17] it was 64.5 µg/mL (≈ 218 µM); in the assay on Micrococcus luteus [19], 32.3 µg/mL (≈ 109 µM).
